This passage reports IC50 results from ChEMBL document CHEMBL5126577, “Discovery of honokiol thioethers containing 1,3,4-oxadiazole moieties as potential α-glucosidase and SARS-CoV-2 entry inhibitors” (Bioorg Med Chem, 2022).

The test system of this experiment is SARS-CoV-2. In words: Antiviral activity against pseudovirus SARS-CoV-2 spike protein infected in HEK-293T cells overexpressing ACE2 assessed as inhibition on pseudovirus infection incubated for 52 hrs by luminescence based microplate reader analysis. The conditions noted are these: Severe acute respiratory syndrome coronavirus 2, HEK-293T. In kind it is functional, organism-based. The method, boiled down:
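HEK-293T-ACE2h cells were pre-incubated with compound in DMEM for 2 h, then inoculated with luciferase-reporter spike pseudovirus plus 2-fold compound for about 2 h at 37 °C. The inoculum was replaced with fresh DMEM and cells were kept 48 h at 37 °C, then lysed. Luciferase luminescence was read, with virus-only cells set as 100%, and IC50 was computed.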
Turning to `C=CCc1cc(-c2cc(CC=C)c3oc(SCc4nnc(-c5ccccc5)o4)nc3c2)c2oc(SCc3nnc(-c4ccccc4)o3)nc2c1`, the IC50 was more than 100 µM.
`C=CCc1cc(-c2cc(CC=C)c3oc(SCc4nnc(-c5ccc(OC)cc5)o4)nc3c2)c2oc(SCc3nnc(-c4ccc(OC)cc4)o3)nc2c1`: the IC50 was more than 100 µM.
As to `C=CCc1cc(-c2cc(CC=C)c3oc(SCc4nnc(-c5cccc(F)c5)o4)nc3c2)c2oc(SCc3nnc(-c4cccc(F)c4)o3)nc2c1`, the IC50 is more than 100 µM.
Next, `C=CCc1cc(-c2cc(CC=C)c3oc(SCc4nnc(-c5ccccc5F)o4)nc3c2)c2oc(SCc3nnc(-c4ccccc4F)o3)nc2c1`: more than 100 µM.
Turning to `C=CCc1cc(-c2cc(CC=C)c3oc(SCc4nnc(-c5ccc(Cl)cc5)o4)nc3c2)c2oc(SCc3nnc(-c4ccc(Cl)cc4)o3)nc2c1`, the IC50 was more than 100 µM.
Next, `C=CCc1cc(-c2cc(CC=C)c3oc(SCc4nnc(-c5ccccc5Cl)o4)nc3c2)c2oc(SCc3nnc(-c4ccccc4Cl)o3)nc2c1`: 84.4 µM; `C=CCc1cc(-c2cc(CC=C)c3oc(SCc4nnc(-c5ccc(F)cc5)o4)nc3c2)c2oc(SCc3nnc(-c4ccc(F)cc4)o3)nc2c1`: more than 100 µM.
Take `C=CCc1cc(-c2cc(CC=C)c3oc(SCc4nnc(-c5ccccc5C)o4)nc3c2)c2oc(SCc3nnc(-c4ccccc4C)o3)nc2c1`: the IC50 was more than 100 µM.
Next, `C=CCc1cc(-c2cc(CC=C)c3oc(SCc4nnc(-c5cccc(OC)c5)o4)nc3c2)c2oc(SCc3nnc(-c4cccc(OC)c4)o3)nc2c1`: more than 100 µM; `C=CCc1cc(CSc2nnc(-c3ccccc3C)o2)c(O)c(-c2ccc(O)c(CC=C)c2)c1`: more than 100 µM.
Turning to `C=CCc1cc(CSc2nnc(-c3ccccc3)o2)c(O)c(-c2ccc(O)c(CC=C)c2)c1`, the IC50 stood at 17 µM.
Consider `C=CCc1cc(CSc2nnc(-c3ccccc3F)o2)c(O)c(-c2ccc(O)c(CC=C)c2)c1`, for which the IC50 is more than 100 µM.
Take `C=CCc1cc(-c2cc(CC=C)c3oc(SCc4nnc(-c5ccccc5Br)o4)nc3c2)c2oc(SCc3nnc(-c4ccccc4Br)o3)nc2c1`: the concentration for half-maximal inhibition (IC50) was more than 100 µM.
On to `C=CCc1cc(-c2cc(CC=C)c3oc(SCc4nnc(-c5ccc(Br)cc5)o4)nc3c2)c2oc(SCc3nnc(-c4ccc(Br)cc4)o3)nc2c1`, for which the IC50 is more than 100 µM.
As to `C=CCc1ccc(O)c(-c2ccc(O)c(CC=C)c2)c1` [HONOKIOL], the IC50 was more than 50 µM.
As for `C=CCc1cc(CSc2nnc(-c3ccccc3Cl)o2)c(O)c(-c2ccc(O)c(CC=C)c2)c1`, the IC50 amounted to 85.2 µM.
Next, `C=CCc1cc(-c2cc(CC=C)c3oc(SCc4nnc(-c5ccccc5OC)o4)nc3c2)c2oc(SCc3nnc(-c4ccccc4OC)o3)nc2c1`: more than 100 µM.
With `C=CCc1cc(CSc2nnc(-c3cccnc3)o2)c(O)c(-c2ccc(O)c(CC=C)c2)c1`, the IC50 stood at 45.6 µM.
Next, `C=CCc1cc(-c2cc(CC=C)c3oc(SCc4nnc(-c5cccc(C)c5)o4)nc3c2)c2oc(SCc3nnc(-c4cccc(C)c4)o3)nc2c1`: more than 100 µM.
As to `C=CCc1cc(-c2cc(CC=C)c3oc(SCc4nnc(-c5cccc(Br)c5)o4)nc3c2)c2oc(SCc3nnc(-c4cccc(Br)c4)o3)nc2c1`, the IC50 is more than 100 µM.
As for `C=CCc1cc(-c2cc(CC=C)c3oc(SCc4nnc(-c5ccc(C)cc5)o4)nc3c2)c2oc(SCc3nnc(-c4ccc(C)cc4)o3)nc2c1`, the IC50 is more than 100 µM.
Take `C=CCc1cc(-c2cc(CC=C)c3oc(SCc4nnc(-c5cccc(Cl)c5)o4)nc3c2)c2oc(SCc3nnc(-c4cccc(Cl)c4)o3)nc2c1`: the IC50 is more than 100 µM.
